Measured values from different studies.
Each line is one published result; the experiments were not run side by side.
JAK2 JH1: Tyrosine-protein kinase JAK2, JH1 (JAK2, Homo sapiens, UniProt O60674)
JAK2: Tyrosine-protein kinase JAK2 (JAK2, Homo sapiens, UniProt O60674)

Cn1cncc1[C@](O)(COc1ccc(C#N)cc1-c1ccc(OC(F)(F)F)cc1)c1ccc(C#N)cc1 — remaining binding (JAK2 JH1; cell-free assay, competition with immobilised ligand; 1 µM): 91%
Cn1cc(-c2cccc(N3CCc4c(sc5c4CC(C)(C)C5)C3=O)c2CO)cc(Nc2ccncn2)c1=O — inhibition (JAK2; enzyme activity, inhibitor; 1 µM): -5%
C#Cc1n[nH]c2c(-c3cn(C(C)c4ccccn4)c(=O)[nH]c3=O)cc(F)cc12 (stereo not drawn) — inhibition (JAK2; enzyme activity, inhibitor; 1 µM): -4.2%
N#CC1(c2ccccn2)CCN(Cc2cc(C(=O)O)c(=O)n3ccccc23)CC1 — remaining binding (JAK2 JH1; cell-free assay, competition with immobilised ligand; 1 µM): 96%
Cn1cc(-c2cc(F)cc(N3CCn4c(cc5c4CCCC5)C3=O)c2CO)cc(Nc2ccc(N3CCN(C4COC4)CC3)cn2)c1=O — inhibition (JAK2; enzyme activity, inhibitor; 0.1 µM): 8%
CC(C)(C)c1cc(C=C(C#N)C#N)cc(Br)c1O — remaining activity (JAK2; enzyme activity, inhibitor; 0.5 µM): 107%
COc1ncccc1-c1cnn2ccc(N3CCN(C(=O)OC(C)C)CC3)nc12 — remaining binding (JAK2; binding, competition with immobilised ligand; 1 µM): 89%
O=c1[nH]c2ccccc2n1C1CCN(Cc2ccc(-c3[nH]c4cc5ncnc5cc4nc3-c3ccccc3)cc2)CC1 — remaining signal (JAK2; cell-free assay; 0.5 µM): 104%
Nc1ncc(-c2nc(N3CCOCC3)nc(N3CCOCC3)n2)c(C(F)F)n1 — remaining binding (JAK2 JH1; binding, competition with immobilised ligand; 10 µM): 65%
